Screening data as filed in PubChem BioAssay.
LEDGF integ inh = blocks HIV-1 LEDGF/p75-dependent DNA integration; TR-FRET IN-LEDGF/p75 DNA integration, Eu/Cy5; inhibition, % at 3.7 µM; 370,000 tested, 0.64% active; AID 743269;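 active = inhibition above the screen-wide mean plus 3 SD, cut at about 13% in these data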;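 note: signal is the Cy5 over europium emission ratio at 671 and 618 nm; 0% = plate median of compound wells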
MBD2 DNA inh = MBD2-methylated oligo binding inhibition; Q9UBB5; TR-FRET, MBD2 binding to methylated oligonucleotide; inhibition, % at 4.4 µM; 370,000 tested, 0.31% active; AID 686964; in the data active = inhibition above about 13%
HCV core dimer = blocks dimerization of HCV core protein. TR-FRET GST/Flag-core106 dimerization, 1536-well. inhibition, % at 5 µM. 300,000 tested, 0.33% active;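 active = inhibition above the mean of all tested compounds plus 3 SD, set per screening campaign, cut at about 45% in these data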
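System: GST-tagged and Flag-tagged HCV core protein residues 1-106 / Input: core106 proteins, GST 13.5 nM and Flag 17 nM / Buffer or medium: KF-containing HEPES buffer, pH 7.45, DTT, CHAPS, BSA / Probe or stimulus: Eu-anti-GST and XL665-anti-Flag labelled anti-tag antibodies / Schedule: 4 h, 22.5 °C incubation / Technique: TR-FRET 671 and 617 nm emission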
TDP2 inh = TDP2 (human) inhibition, absorbance primary screen. O95551. recombinant TDP2, T5PNP hydrolysis, p-nitrophenol absorbance 415 nm. inhibition, % at 12.8 µM. 370,000 tested, 0.34% active;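 active = inhibition above the mean of all tested compounds plus 3 SD, set per campaign, cut at about 25% in these data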;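 note: 0% = DMSO with enzyme and 100% = buffer with substrate but no TDP2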
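test system = human TDP2 enzyme | input = TDP2 enzyme at 120 nM final | medium = 50 mM Tris-HCl pH 7.5 with Mg2+, KCl, DTT, BSA | also added = T5PNP substrate, 5 mM | times = 2 h at 37 °C | technique = epi absorbance | benchmarks = high control without enzyme, low control DMSO plus TDP2 | replication = each compound tested once, singlicate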
UHRF1 binding = blocks human UHRF1 binding to methylated DNA. Q96T88. inhibition, % at 4.4 µM. AID 687016. 370,000 tested, 0.75% active. UHRF1 binding to methylated oligo, TR-FRET; in the data active = inhibition above about 21%;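 note: UHRF1 SRA domain binding a hemimethylated CpG hairpin DNA probe; 0% = median of test compound wells and 100% = reference inhibitor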
Target sequence (Q96T88 whole entry, looked up, the tested form may be a part): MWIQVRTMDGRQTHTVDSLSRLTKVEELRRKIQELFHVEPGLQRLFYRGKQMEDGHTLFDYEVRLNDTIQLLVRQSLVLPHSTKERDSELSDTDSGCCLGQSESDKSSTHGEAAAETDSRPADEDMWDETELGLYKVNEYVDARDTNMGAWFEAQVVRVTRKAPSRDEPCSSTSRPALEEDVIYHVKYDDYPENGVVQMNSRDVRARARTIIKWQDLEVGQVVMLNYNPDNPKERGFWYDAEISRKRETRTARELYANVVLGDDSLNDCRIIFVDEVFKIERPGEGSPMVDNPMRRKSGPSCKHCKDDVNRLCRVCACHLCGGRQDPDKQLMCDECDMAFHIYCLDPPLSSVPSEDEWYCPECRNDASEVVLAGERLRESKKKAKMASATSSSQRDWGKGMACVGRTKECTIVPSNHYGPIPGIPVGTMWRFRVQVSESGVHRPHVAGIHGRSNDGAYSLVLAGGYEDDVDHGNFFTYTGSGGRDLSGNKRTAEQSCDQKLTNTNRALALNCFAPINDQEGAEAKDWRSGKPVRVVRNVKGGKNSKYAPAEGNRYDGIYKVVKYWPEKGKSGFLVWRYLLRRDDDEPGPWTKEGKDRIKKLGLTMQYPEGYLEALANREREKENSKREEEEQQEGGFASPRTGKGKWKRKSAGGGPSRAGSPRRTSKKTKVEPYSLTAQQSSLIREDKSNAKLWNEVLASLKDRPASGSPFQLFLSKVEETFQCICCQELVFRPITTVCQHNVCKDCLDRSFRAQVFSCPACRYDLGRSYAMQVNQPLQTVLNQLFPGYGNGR
* marks the source's active call; other numbers are inactive results; · = not tested or not shown. Only some compounds are listed: those with a hit (about 1.8% of all), similar ones and a draw of the others.

SMILES	LEDGF integ inh	MBD2 DNA inh	HCV core dimer	TDP2 inh	UHRF1 binding
C[C@@H]1/C=C/CC(=O)N2[C@H](CC(=O)N[C@@H]1c1ccccc1)C[C@@H](C)[C@H]2c1ccccc1	-1	3	·	3	-1
O=C(O)c1cccc(-c2ccc(/C=N/NC(=O)c3cccnc3)o2)c1	5	3	-12	2	7
O=C(O)c1cc(C(=O)O)c(-c2ccccc2)c(C(=O)O)c1	-1	-2	-1	4	-1
CSc1ccccc1NC(=O)NCCCl	-1	2	-3	1	22*
O=C(COc1ccccc1F)NCc1nc2ccccc2[nH]1	2	11	8	0	22*
COc1ccc(S(=O)(=O)NCCc2ccc(F)cc2)cc1	2	5	-3	2	-3
CCOC(=O)C1=NN(C(=O)Nc2ccc(OC)cc2)C2C(=O)N(c3cccc(C(F)(F)F)c3)C(=O)C12 (configuration not stated)	1	33*	7	-7	-3
CCOC(=O)N1CCC(NC(=O)c2cc(C(=O)NCc3ccc(F)cc3)ccc2CO)CC1	9	11	-3	3	23*
COc1c(C)cc(Br)cc1C(=O)Nc1ccccc1N1CCN(C(=O)c2ccccc2)CC1	-2	2	16	-2	55*
C#CCNC(=O)C[C@H]1C[C@@]2(C(=O)OC)C(=C[C@H](C(C)C)O[C@@H]2C2CC2)N(CCC2=CCCCC2)C1=O	-4	-3	·	2	0
CCNC(=O)C1CCCN(C(=O)Cc2cccs2)CC1 (configuration not stated)	0	7	·	11	24*
CCCc1nc2ccc(C(=O)OC)cn2c1Cc1ccccc1C(F)(F)F	2	11	·	5	25*
COC[C@@H](OC(C)=O)[C@H]1OCc2ccccc2[C@@H]1/C=C/c1ccccc1	-1	-1	·	-1	4
Cc1cc(C)c(C)c(S(=O)(=O)N2CCN(C(=O)c3ccccc3OCc3c(C)noc3C)CC2)c1C	5	-7	·	-8	28*
CC(C)NCC(O)c1ccc(NS(C)(=O)=O)cc1 (configuration not stated)	2	2	3	7	-2
O=C(CN1c2cccc3cccc(c23)S1(=O)=O)Nc1ccccc1	7	-9	9	-3	69*
CC(C)CCNC(=O)C1(C)CCN1Cc1ccc2ccccc2c1 (configuration not stated)	3	2	·	3	34*
CC(C)C[C@@H](CN)NC(=O)c1nc[nH]c1C(=O)N[C@@H](Cc1c[nH]c2ccccc12)C(=O)CNC[C@H](C)NC(=O)c1nc[nH]c1C(=O)N[C@@H](C)C(=O)O	-1	12	·	10	24*
Cc1ccc(/C=C2/SC(=S)N(CC(=O)Nc3ncc(Cc4ccc(C)cc4)s3)C2=O)cc1	4	3	70*	-2	-1
O=c1c2c3c(sc2n(CCN2CCCC2)c(=O)n1Cc1ccco1)CCCCC3	3	-4	6	3	0
CCCCCC[C@@H](CC)CN(C(=O)Oc1ccccc1)c1ccccc1	-4	4	·	1	0
Cc1cccc(Cn2cc(COC(=O)Nc3ccc(F)cc3)nn2)c1	5	-2	·	3	4
CC1(C(=O)NCc2cccc3ccccc23)CCN1Cc1ccc2ccccc2c1 (configuration not stated)	-3	-4	·	-2	2
O=C(/C=C/c1ccc(Cl)cc1)N1CCN(CCN2C(=O)c3cccc4cccc(c34)C2=O)CC1	-1	-2	·	-8	31*
N#CC1=C(N)Oc2c(ccc3ccccc23)C1c1ccsc1 (configuration not stated)	3	-4	71*	7	-5
SMILES	LEDGF integ inh	MBD2 DNA inh	HCV core dimer	TDP2 inh	UHRF1 binding
c1ccc(-c2noc(C3CCC3)n2)nc1	1	11	2	10	25*
O=C(NNC(=O)c1cccc(-n2cccc2)c1)c1ccc(F)cc1	3	10	52*	-2	14
CCN(C(=O)COC(=O)c1ccccc1NCCO)c1cccc2ccccc12	-2	4	1	-2	91*
Cc1ccc(C(=O)CCC(=O)N2CCC(C(N)=O)CC2)cc1	5	-2	11	9	29*
CCOC(=O)N1CCC(NC(=O)c2cc(C(=O)NCc3cccc(Cl)c3)ccc2CO)CC1	1	2	-10	-4	-1
CC1=C(C(=O)Nc2ccccc2C)C(c2ccc(C)o2)n2c(s/c(=C/c3ccccc3)c2=O)=N1 (configuration not stated)	0	-2	48*	1	-3
COc1ccc(-c2nc3ccc(Br)cn3c2Cc2ccccc2C(F)(F)F)cc1OC	6	-1	·	-7	2
COc1ccccc1/C=C/C(=O)NCC(=O)N/N=C/c1ccccc1	-2	1	-7	-2	-1
Oc1cc2c(cc1O)[C@H]1c3ccc(O)c(O)c3OC[C@@]1(O)C2	83*	4	·	3	6
Cc1ccc(/C=C2\SC(=S)N(CC(=O)Nc3ncc(Cc4ccccc4Cl)s3)C2=O)cc1	-3	1	32	-8	-2
Cc1nn(C(C)C(=O)Nc2sc3c(c2C#N)CCCC3)c(C)c1[N+](=O)[O-] (configuration not stated)	2	-3	2	-9	0
CCN1CCCCC(NC(=O)c2cccc(C(F)(F)F)c2)C1=O (configuration not stated)	1	0	·	3	-2
Cc1ccc(-c2csc(N3N=C(c4ccccc4)/C(=C\c4ccc(N(C)C)cc4)C3=O)n2)cc1	·	·	46*	·	·
O=C(C(=O)N1CCC(Cc2ccccc2)CC1)c1cccs1	1	9	·	-11	4
CCOC(=O)c1c(-c2ccc(C)o2)csc1NC(=O)CSc1nnc(C)s1	-3	-2	5	10	-4
CCCCCCCCN1C(=O)[C@@H](CC(=O)NCc2cccs2)C[C@@]2(C(=O)OC)C1=C[C@H](COCc1ccccc1)O[C@@H]2C	-1	-5	·	-7	0
COC(=O)c1ccc2nc(-c3ccco3)c(Cc3cccc(Cl)c3)n2c1	6	8	·	13	22*
C[C@@H]1COc2cc(N3CCCCC3)ccc2S(=O)(=O)N1	-1	10	·	5	22*
Cc1nn(-c2ccccc2)c2nc(-c3ccco3)cc(C(=O)O)c12	16*	5	14	9	14
O=c1cccc(-c2ccccc2)[nH]1	-1	-2	-3	4	-1
Cc1ccc(/C=C2\SC(N3CCN(C(c4ccccc4)c4ccccc4)CC3)=NC2=O)o1	0	0	60*	9	-1
CC(C)(C)C(=O)COC(=O)c1c2c(nc3ccccc13)CCC2	2	3	54*	-1	0
